Only some compounds are listed: those with a hit (about 4.5% of all), similar ones and a draw of the others.
GPR7 antagonist: GPR7 receptor antagonists, primary screen, cell-based, fluorescence, single concentration. Neuropeptides B/W receptor type 1 (Homo sapiens), P48145. GPR7-expressing cells, fluorescence antagonist assay. inhibition, % at 4.4 µM. actives 1.1% (n = 290,000); in the data active means inhibition above about 16%, passing the limit was not always enough;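 further: cells stimulated with the agonist NPW; 0% = agonist with vehicle and 100% = vehicle without agonist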
Target sequence (P48145 whole entry, looked up): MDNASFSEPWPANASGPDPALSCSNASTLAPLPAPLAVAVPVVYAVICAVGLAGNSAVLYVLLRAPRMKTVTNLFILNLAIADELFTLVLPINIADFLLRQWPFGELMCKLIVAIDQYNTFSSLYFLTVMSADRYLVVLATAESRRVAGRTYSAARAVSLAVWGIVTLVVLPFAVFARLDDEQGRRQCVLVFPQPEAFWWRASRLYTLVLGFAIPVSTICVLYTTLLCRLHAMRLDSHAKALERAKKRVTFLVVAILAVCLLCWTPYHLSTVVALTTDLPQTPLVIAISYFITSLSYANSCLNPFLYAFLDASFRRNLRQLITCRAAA
CHO parental Ca: ATP-evoked calcium signal inhibitors, parental CHO, primary screen, counter-screen for OX1R antagonist project, cell-based, fluorescence, Fluo-8 calcium dye; actives 0.63% (n = 330,000); AID 463079, 2010; parental CHO-K1, ATP-induced calcium, Fluo-8 fluorescence; inhibition, % at 5.6 µM;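 active means inhibition above that plate's mean sample inhibition plus 3 SD, cut at about 26% in these data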;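 further: 0% = ATP-challenged DMSO wells and 100% = DMSO wells without ATP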
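Assay system: parental CHO cells; Read-out basis: percent inhibition of ATP-evoked calcium rise, normalized to controls; Benchmarks: ATP and no-ATP DMSO wells; Compound dosing: single nominal dose of 5.6 µM per compound; Signal: Fluo-8 calcium dye fluorescence; Also added: ATP as calcium-mobilizing challenge; Repeats: singlicate.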
OX1R antag-1: antagonists of human orexin 1 receptor (OX1R) | inhibition, % at 6.6 µM | OX1R-expressing cells, FRET antagonist read-out | actives 1.8% (n = 330,000) | AID 485270, 2010 | Orexin/Hypocretin receptor type 1 (Homo sapiens), O43613; in the data active means inhibition mostly above about 38%, no sharp cut-off; inactive means mostly below about 40%;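 further: 0% = agonist challenge alone and 100% = reference antagonist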
Target sequence (O43613 whole entry, looked up): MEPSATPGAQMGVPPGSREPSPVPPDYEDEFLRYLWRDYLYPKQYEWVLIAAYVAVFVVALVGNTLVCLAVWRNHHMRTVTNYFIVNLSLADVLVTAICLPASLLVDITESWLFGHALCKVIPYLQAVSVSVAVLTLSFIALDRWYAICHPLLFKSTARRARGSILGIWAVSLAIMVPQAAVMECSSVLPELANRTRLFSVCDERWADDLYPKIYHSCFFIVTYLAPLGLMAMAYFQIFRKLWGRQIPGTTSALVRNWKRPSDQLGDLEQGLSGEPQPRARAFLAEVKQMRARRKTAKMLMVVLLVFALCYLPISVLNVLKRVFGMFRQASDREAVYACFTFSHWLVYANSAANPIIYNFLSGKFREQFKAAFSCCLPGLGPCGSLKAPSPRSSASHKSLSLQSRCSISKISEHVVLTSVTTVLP
TAAR1 antag: human TAAR1 antagonists, primary screen, Fluo-8 calcium fluorescence, CHO RD-HGA16 cells; actives 1.5% (n = 360,000); inhibition, % at 3 µM; antagonist; Trace amine-associated receptor 1 (Homo sapiens), Q96RJ0;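 active means inhibition above a per-plate cutoff, the mean inhibition of test compounds on that plate plus 3 SD, cut at about 49% in these data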;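 further: 0% = DMSO plus EC80 beta-PEA response and 100% = DMSO alone without agonist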
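Test system – hTAAR1-expressing CHO RD-HGA16 cells, Gα16-coupled · Also added – β-PEA at EC80 concentration, post-compound challenge · Compound – 3 µM, single point · Incubation – dye loading 75 min at 37 °C, then 30 min room temperature · Measured by – Fluo-8 intracellular calcium dye fluorescence, real-time kinetic reads · Benchmarks – vehicle and agonist controls · Replicates – singlicate, one well per test compound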
TAAR1 agonist: human TAAR1 agonists, primary screen, Fluo-8 calcium fluorescence, CHO RD-HGA16 cells | actives 0.99% (n = 360,000) | activation, % at 3 µM | vehicle wells 0%, saturating PEA agonist 100% | Trace amine-associated receptor 1 (Homo sapiens), Q96RJ0;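 active means activation above the mean activation of all test compounds in the run plus 3 SD, cut at about 38% in these data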
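Signal – calcium-sensitive Fluo-8 signal, excitation 470-495, emission 515-575 nm · System – RD-HGA16 (CHO) cells co-expressing Gα16 and hTAAR1 · Incubation – 17-24 h seeding, 75 min 37 °C dye, 30 min RT · Compound dosing – 3 µM single concentration · Repeats – no replicates (n 1)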
OX1R antag-2: OX1R (HCRTR1) antagonists, primary screen, fluorescence, CHO/OX1R cells, Fluo-8 calcium, orexin A; Orexin/Hypocretin receptor type 1 (Homo sapiens), O43613; Fluo-8 calcium fluorescence; inhibition, % at 5 µM; actives 0.43% (n = 330,000); AID 434989, 2010;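 active means inhibition above its plate's threshold, mean inhibition of all tested compounds on the plate plus 3 SD, cut at about 37% in these data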;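 further: 0% = orexin A challenge wells and 100% = SB-334867-A antagonist wells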
TAAR1 ag conf: human TAAR1 agonists, retest of hits, confirmation, Fluo-8 calcium fluorescence, CHO RD-HGA16 cells; actives 82% (n = 2,400); shares compounds with TAAR1 agonist; scaled: DMSO 0%, maximal phenethylamine 100%; activation, % at 3 µM;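 active means activation above a cutoff set at the run's mean compound activation plus 3 SD, cut at about 39% in these data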
Ga16 nonsel ag: nonselective calcium mobilization agonists, CHO-Ga16 cells, counter-screen for hTAAR1 agonist project, cell-based, fluorescence, CHO-Ga16 parental line | actives 50% (n = 2,400) | Fluo-8 calcium fluorescence; normalized to maximal ATP response, DMSO zero | AID 651787, 2012 | activation, % at 3 µM | shares compounds with TAAR1 agonist;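 active means activation above the run cutoff, the mean activation over all tested wells plus 3 SD, cut at about 12% in these data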;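 further: 0% = DMSO wells and 100% = maximal ATP response on the peak over basal ratio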
TAAR1 desensitize: TAAR1 desensitization by agonist hits, confirmation, counter-screen for TAAR1 agonist project, cell-based, fluorescence, tachyphylaxis; shares compounds with TAAR1 agonist; CHO RD-HGA16 hTAAR1, Fluo-8 calcium, beta-PEA response inhibition; inhibition, % at 3 µM; actives 46% (n = 2,400); AID 651951, 2012;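 active means inhibition above the run cutoff, the mean inhibition of all test compounds plus 3 SD, cut at about 49% in these data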;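 further: beta-PEA stimulus applied at its EC80; loss of beta-PEA calcium signal after compound pretreatment read as receptor desensitization; 0% = DMSO with beta-PEA at EC80 and 100% = DMSO alone without agonist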
Ga16 nonsel ant: inhibition of ATP-evoked calcium response in CHO-Ga16 cells, counter-screen for TAAR1 agonist project, cell-based, fluorescence; inhibition, % at 3 µM; actives 39% (n = 2,400); shares compounds with TAAR1 agonist; CHO-Ga16 ATP-induced calcium, Fluo-8 fluorescence; AID 651952, 2012;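 active means inhibition above the plate's mean compound inhibition plus 3 SD, computed per plate, cut at about 22% in these data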;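 further: 0% = EC80 ATP with DMSO and 100% = DMSO wells without ATP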
An asterisk follows results filed as active; nt = no result shown.

SMILES | GPR7 antagonist | CHO parental Ca | OX1R antag-1 | TAAR1 antag | TAAR1 agonist | OX1R antag-2 | TAAR1 ag conf | Ga16 nonsel ag | TAAR1 desensitize | Ga16 nonsel ant
Nc1ccn([C@@H]2O[C@H](CNCc3ccc(Oc4cc(-n5cccn5)ncn4)cc3)[C@@H](O)[C@H]2O)c(=O)n1 | nt | nt | nt | -5 | 1 | nt | nt | nt | nt | nt
O=C(OCC(O)C(O)C(O)C(SCc1ccccc1)SCc1ccccc1)c1ccccc1 (stereo not drawn) | nt | nt | nt | 19 | 5 | nt | nt | nt | nt | nt
O=C(NCc1ccco1)c1cc(-c2ccc(F)cc2)on1 | -5 | -9 | 8 | 34 | 49* | -18 | 2 | 2 | -1 | 5
O=C(CCN1Cc2ccccc2C1)c1ccc2c(c1)OCCO2 | -5 | -3 | 12 | 7 | 38* | -8 | 68* | 3 | 13 | 12
Cc1cc(/C=C2/NC(=O)NC2=O)c(C)n1-c1sc2c(c1C#N)CCCC2 | -7 | -24 | 37 | -14 | 63* | -36 | 46* | 19* | -5 | -2
Cc1cccc(CNC(=O)Nc2nnc([C@H]3C[C@H](O)[C@@H](CO)O3)s2)c1 | nt | nt | nt | -19 | 4 | nt | nt | nt | nt | nt
Cc1cc2cc(CN3C(=O)c4ccccc4C3=O)ccc2n1C | -6 | -14 | 22 | 2 | 8 | 3 | nt | nt | nt | nt
CCCCc1c(Cc2cccc(F)c2)ncn1CCc1ccccc1OC | nt | nt | nt | 32 | 48* | nt | 48* | 11 | 50* | 33*
OC(COc1c(F)cc(Br)cc1F)CN1CCc2ccccc2C1 (stereo not drawn) | -10 | -17 | 12 | 11 | 55* | -38 | 66* | 0 | 17 | 10
O=C(NC(=S)NNC(=O)c1cccs1)c1ccc(Br)o1 | 1 | 4 | 4 | 42 | 116* | 5 | 65* | 46* | 32 | 27*
O=C(Nc1ccc(F)c(Cl)c1)c1csc(COCCO)n1 | nt | nt | nt | 2 | 1 | nt | nt | nt | nt | nt
CC1CCC(NC(=O)C2c3ccccc3C(=O)N2Cc2cccs2)CC1 (stereo not drawn) | 11 | -12 | 3 | 1 | -3 | -17 | nt | nt | nt | nt
N#Cc1nc(-c2ccco2)oc1N1CCc2ccccc2C1 | -6 | -14 | 3 | -1 | 73* | -12 | 45* | 3 | 6 | 5
COc1cccc(Nc2nc(C(C)N)cs2)n1 (stereo not drawn) | nt | nt | nt | 77* | 85* | nt | 94* | 1 | 79* | 6
CC(C)c1ccc(OCCCN2CCC(C(O)(c3ccccc3)c3ccccc3)CC2)cc1 | nt | nt | nt | 46 | 41* | nt | 59* | 35* | 59* | 55*
Cn1c2ccccc2c(=O)c2ccc(NCCc3cccs3)cc21 | nt | -3 | 40 | 63* | 49* | 6 | 55* | 5 | 51* | 32*
CC(=O)N(Cc1ccc(F)cc1)C1=C(NCCc2ccccc2)C(=O)c2ccccc2C1=O | 0 | -39 | 29 | -2 | 50* | -45 | 29 | 0 | 21 | 14
NC(=O)CN1C(=O)NC2(CCCc3sccc32)C1=O (stereo not drawn) | -1 | -2 | 7 | -18 | 1 | -14 | nt | nt | nt | nt
Cc1cc(NC(=O)CCC(=O)N(c2ccc(F)cc2)C(C(=O)NC2CCCC2)c2ccc(C)o2)no1 (stereo not drawn) | -11 | -18 | 7 | -18 | 2 | -28 | nt | nt | nt | nt
O=C(Nc1ccc2nc3n(c(=O)c2c1)CCCCC3)c1cc([N+](=O)[O-])ccc1F | 7 | -15 | 39 | -6 | 0 | -16 | nt | nt | nt | nt
OC(COc1ccc(CNCCc2ccccc2F)cc1)CN1CCCCC1 (stereo not drawn) | -15 | -21 | 11 | nt | nt | 1 | nt | 2 | nt | 4
Cc1cc2c(SCC(=O)NCC3CCCO3)ncnc2s1 (stereo not drawn) | 0 | nt | nt | -1 | -1 | nt | nt | nt | nt | nt
CC(C)n1cnc2c(NCc3ccccc3)cc(Cc3ccc(F)cc3)cc21 | nt | -31 | 6 | 16 | 47* | -40 | 19 | 11 | 25 | 19
COC(=O)[C@]12CCCCC=C1N(Cc1ccccc1)C(=O)[C@H](CC(=O)NCCc1ccccc1OC)C2 | nt | nt | nt | 57* | 70* | nt | 91* | 2 | 77* | 6
CC1CCN(c2cc(N3CCOCC3)c(F)cc2[N+](=O)[O-])CC1 | -4 | -13 | 28 | 7 | 24 | -25 | nt | nt | nt | nt
SMILES | GPR7 antagonist | CHO parental Ca | OX1R antag-1 | TAAR1 antag | TAAR1 agonist | OX1R antag-2 | TAAR1 ag conf | Ga16 nonsel ag | TAAR1 desensitize | Ga16 nonsel ant
O=C(N/N=C/c1ccc(O)c(O)c1)N/N=C/c1ccc(O)c(O)c1 | 0 | nt | nt | 27 | 98* | nt | 83* | -1 | 73* | 1
COC(=O)c1c(NC(=O)C2c3ccccc3Oc3ccccc32)sc(C)c1C | 7 | -9 | 12 | -19 | 1 | -27 | nt | nt | nt | nt
C[C@@H]1CN([C@H](C)CO)C(=O)CCCn2nncc2CO[C@H]1CN(C)C(=O)C1CCCCC1 | nt | nt | nt | -25 | 3 | nt | nt | nt | nt | nt
COCCN(Cc1ccc(OC)cc1)c1c(C)nc2ccc(C(=O)Nc3ccc(NC(C)=O)cc3)cn12 | nt | nt | nt | -10 | 0 | nt | nt | nt | nt | nt
Cc1cc(C2=NNC(=NCCc3ccccc3)SC2)c(C)n1CC1CCCO1 (stereo not drawn) | 1 | -2 | 10 | 68* | 83* | -20 | 85* | 4 | 57* | 20
Oc1ccc(Br)cc1/C=N/NC(=S)NCCc1ccccc1 | -33 | 34* | 17 | 21 | 58* | 7 | 74* | 41* | 45 | 47*
Cc1cc(N2CCN(CC(C)(C)O)C[C@H]2C)ccc1N1CCN(CC(C)(C)O)[C@H](C)C1 | nt | nt | nt | -11 | 1 | nt | nt | nt | nt | nt
CC(C)[C@H](CN(N=O)[C@@H](Cc1ccccc1)CN(C)N=O)N(CCc1ccccc1)N=O | -6 | -37 | 27 | 15 | 22 | -27 | nt | nt | nt | nt
NC(CCc1ccccc1)c1csc(Nc2ccc(C(F)(F)F)cn2)n1 (stereo not drawn) | nt | nt | nt | 21 | 56* | nt | 40* | 25* | 40 | 36*
